Test results: article PMC7900901 (SLAS discovery : advancing life sciences R & D, 2017)
Entries after “also recorded” stand apart in the source; their conditions may differ. Where two headings read alike, the source gives them in different places. Values belong to the molecule of their own block, whether it stands above or below them.

Columns and labels:
Assay type in all cases: biochemical
human TDP1 [1] = target: T1, human TDP1 (Homo sapiens, UniProt Q9NUW8); assay: Reversibility of inhibition by preincubation and rapid dilution; settings: for Recovery of the uninhibited control rate: after preincubation with compound for 1 h, rapid dilution; for Reversibility of inhibition: preincubation at 10X IC50 for 1 h, 100-fold dilution
T1 sequence (Q9NUW8 whole entry): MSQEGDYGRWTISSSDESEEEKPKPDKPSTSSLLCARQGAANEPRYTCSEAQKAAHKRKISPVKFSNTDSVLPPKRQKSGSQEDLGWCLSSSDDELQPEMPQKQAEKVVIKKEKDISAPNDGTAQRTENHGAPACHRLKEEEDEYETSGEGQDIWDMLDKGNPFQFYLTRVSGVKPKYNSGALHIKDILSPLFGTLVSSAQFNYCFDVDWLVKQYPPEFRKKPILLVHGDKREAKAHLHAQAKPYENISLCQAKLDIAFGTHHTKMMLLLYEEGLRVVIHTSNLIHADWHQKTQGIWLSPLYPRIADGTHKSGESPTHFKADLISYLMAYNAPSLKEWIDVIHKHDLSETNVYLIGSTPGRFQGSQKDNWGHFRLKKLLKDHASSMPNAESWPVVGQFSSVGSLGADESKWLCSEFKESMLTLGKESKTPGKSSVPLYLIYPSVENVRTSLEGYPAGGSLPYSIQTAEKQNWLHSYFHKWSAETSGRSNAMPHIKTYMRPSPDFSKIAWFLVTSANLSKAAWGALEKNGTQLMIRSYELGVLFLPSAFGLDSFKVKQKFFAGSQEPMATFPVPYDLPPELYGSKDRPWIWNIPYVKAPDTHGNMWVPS

human TDP1 [2] = target: T1, human TDP1; assay: Mechanism of inhibition, substrate/inhibitor matrix
Method in brief: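 Full-length TDP1 was preincubated with test compound on ice for 1 h. Then eosin/TAMRA FRET substrate was added, […] twofold dilutions from 2.25 to 0.035 μM, with three inhibitor levels plus a no-inhibitor control. Final TDP1 was 500 pM in PBS pH 8.0 buffer. Eosin fluorescence (ex 525/em 545 nm) was read over about 1 h at 28 °C. Rate versus substrate data were fitted to competitive, noncompetitive (pure and mixed) and uncompetitive models, with the best fit chosen by Akaike's Information Criterion.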

human TDP1 [3] = target: T1, human TDP1; assay: Continuous FRET assay, IC50 determination of inhibitors of TDP1
[4] = 500 pM TDP1, 1.5 μM FRET substrate, 1 h preincubation

SMILES: CC(C)=CCC12OC1(O)C(=O)c1c(O)cccc1C2=O (centres unmarked) [2,3-epoxy-8-hydroxy-lapachol]
- Recovery of the uninhibited control rate (human TDP1 [1]): 90%
- Reversibility of inhibition (human TDP1 [1]): fully reversible
- Mechanism of inhibition (human TDP1 [2]; inhibitor at 0, 6.6, 20 and 60 μM, Akaike's Information Criterion): mixed-type noncompetitive mechanism
- Ki (human TDP1 [2]; read-out: Kie (inhibition constant for TDP1 alone), mixed noncompetitive model): 40.9 ± 14.1 µM

SMILES: CC(=O)Oc1ccc2ccc(=O)oc2c1OC(C)=O [Daphnetin diacetate]
- IC50 (human TDP1 [3]): 1.1 ± 0.2 µM

SMILES: C[C@@]12CCCc3coc(c31)C(=O)c1cc3c(cc12)C(=O)C=CC3=O [Xestoquinone]
- IC50 (human TDP1 [3]): 93 ± 1.1 µM

SMILES: COC[C@H]1OC(=O)c2coc3c2[C@@]1(C)C1=C(C3=O)[C@@H]2CCC(=O)[C@@]2(C)C[C@H]1OC(C)=O [wortmannin, reference compound]
- Inhibition of TDP1 (human TDP1 [3]; concentrations up to 500 μM): unable to inhibit TDP1; also recorded: did not inhibit TDP1

Continued, in another order:

- Recovery of the uninhibited control rate (human TDP1 [1]): 90%
SMILES: O=C(O)C1=CC(=C(c2ccc(O)c(C(=O)O)c2)c2ccc(O)c(C(=O)O)c2)C=CC1=O [Aurintricarboxylic acid, reference compound]

- IC50 (human TDP1 [3]; [4]): 24 ± 1.1 µM
SMILES: C[C@@]12CCC(=O)c3coc(c31)C(=O)c1cc3c(O)ccc(OS(=O)(=O)O)c3cc12.[Na+] [Halenaquinol sulfate]
- Reversibility of inhibition (human TDP1 [1]): irreversibly inhibited TDP1; also recorded: irreversibly inhibiting TDP1

- IC50 (human TDP1 [3]; [4]): 26 ± 1 µM
- Reversibility of inhibition (human TDP1 [1]; listed as Halenoquinone): irreversible inhibition
SMILES: C[C@@]12CCC(=O)c3coc(c31)C(=O)c1cc3c(cc12)C(=O)C=CC3=O [Halenaquinone]
- Reversibility of inhibition (human TDP1 [1]): irreversibly inhibited TDP1; also recorded: irreversibly inhibiting TDP1

- IC50 (human TDP1 [3]): 52 ± 1 µM
SMILES: C[C@H](O)C#CC#CC#CC#CCCCCCCCC(=O)O [Minquartynoic acid]
